Data on eleven compounds can be found in ChEMBL document CHEMBL3745707 (Bioorg Med Chem, 2016).

In data set [1] the target is T1, Serine/threonine-protein kinase PLK2 (Homo sapiens, UniProt Q9NYY3). Briefly: Inhibition of human recombinant PLK2 using recombinant dephosphorylated bovine alpha- casein as substrate after 30 mins by scintillation counting analysis in presence of gamma-32P-ATP.
Target sequence in this assay (Q9NYY3 whole entry): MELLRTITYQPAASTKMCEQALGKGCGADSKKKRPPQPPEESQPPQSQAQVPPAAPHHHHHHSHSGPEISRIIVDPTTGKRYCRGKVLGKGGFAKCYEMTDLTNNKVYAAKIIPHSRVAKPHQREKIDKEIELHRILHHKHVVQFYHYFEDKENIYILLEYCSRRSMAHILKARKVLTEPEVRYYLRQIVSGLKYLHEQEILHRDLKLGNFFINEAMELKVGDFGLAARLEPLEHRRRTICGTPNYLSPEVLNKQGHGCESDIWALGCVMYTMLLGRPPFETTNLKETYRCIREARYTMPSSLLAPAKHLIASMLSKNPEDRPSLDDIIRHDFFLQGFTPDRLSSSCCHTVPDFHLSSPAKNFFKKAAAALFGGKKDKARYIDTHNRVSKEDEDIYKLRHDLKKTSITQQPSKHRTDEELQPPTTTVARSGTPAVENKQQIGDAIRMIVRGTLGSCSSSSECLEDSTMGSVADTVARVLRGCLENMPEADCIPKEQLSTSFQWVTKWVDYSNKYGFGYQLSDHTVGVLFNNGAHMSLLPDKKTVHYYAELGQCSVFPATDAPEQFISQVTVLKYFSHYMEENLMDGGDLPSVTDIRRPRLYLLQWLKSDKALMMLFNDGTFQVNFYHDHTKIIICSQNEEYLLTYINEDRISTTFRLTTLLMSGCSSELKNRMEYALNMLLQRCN
Data set [2] in a line: cells. It counts as functional, cell-based. To be noted: Homo sapiens, DU-145, 72 h.
In the next data set the test system is K562. Briefly: cells. Format: functional, cell-based. To be noted: Homo sapiens, K562, 72 h.
In data set [3] the target is T1, Serine/threonine-protein kinase PLK2.
Target sequence in this assay (Q9NYY3 whole entry, looked up): as the sequence (Q9NYY3 whole entry) above
For the next data set, the system named is NCI-H1975. As to the kind of experiment: cells. To be noted: Homo sapiens, NCI-H1975, 72 h. It counts as functional.
A short description of data set [4]: cells. It counts as functional. To be noted: Homo sapiens, Granta-519, 72 h.
The nature of data set [5]: cells. It counts as functional. To be noted: Homo sapiens, SK-OV-3, 72 h.
Data set [6] can be described thus: cells. It counts as functional. To be noted: Homo sapiens, COLO 205, 72 h.
A short description of data set [7]: cells. Format: functional. To be noted: Homo sapiens, BT-474, 72 h.
In data set [8] the test system is U2OS. Briefly: cells. It counts as functional. To be noted: Homo sapiens, 72 h.
For another data set, the system named is MCF7. Briefly: cells. Format: functional. To be noted: Homo sapiens, MCF7, 72 h.
Another data set relates to A549. As to the kind of experiment: cells. It counts as functional. To be noted: Homo sapiens, A549, 72 h.
A short description of data set [9]: cells. It counts as functional, U-87MG ATCC. To be noted: Homo sapiens, U-87 MG, 72 h.
Data set [10] can be described thus: cells. It counts as functional. To be noted: Homo sapiens, MIA PaCa-2, 72 h.
The target in data set [11] is T2, Tubulin (Bos taurus) (UniProt Q6B856+Q862L2+Q862F3). Briefly: Inhibition of bovine MAP rich tubulin polymerization at 10 uM measured every 2 mins for 30 mins by UV-visible spectrophotometric analysis. Format: protein assay. In a few lines:
(§1)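 MAP-rich bovine tubulin at 1.5 mg/mL in 80 mM PIPES pH 6.9, 1 mM GTP, 0.5 mM EGTA, 2 mM MgCl₂. Briefly preincubated with agent or DMSO, then polymerized at 37 °C in a spectrophotometer. Absorbance recorded every 2 min for 30 min; n = 3.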

For a further data set, the system named is SK-MEL-28. Briefly: cells. Format: functional. To be noted: Homo sapiens, SK-MEL-28, 72 h.
A further data set concerns Raji. Briefly: cells. Format: functional. To be noted: Homo sapiens, 72 h.
The next data set relates to HeLa. As to the kind of experiment: cells. To be noted: Homo sapiens, 72 h. Format: functional.
Data set [12] deals with Testis-specific serine/threonine-protein kinase 3 (Homo sapiens, UniProt Q96PN8). Briefly: Inhibition of human TSSK3 using [KKKVSRSGLYRSPSMPENLNRPR] as substrate.
Data set [13] addresses TRAF2 and NCK-interacting protein kinase (Homo sapiens, UniProt Q9UKE5). Briefly: Inhibition of human TNIK using [RLGRDKYKTLRQIRQ] as substrate.
The target of data set [14] is Glycogen synthase kinase-3 alpha (Homo sapiens, UniProt P49840). As to the kind of experiment: Inhibition of human GSK3alpha using [YRRAAVPPSPSLSRHSSPHQ(pS)EDEEE] as substrate.
Data set [15] addresses Serine/threonine-protein kinase Nek9 (Homo sapiens, UniProt Q8TD19). As to the kind of experiment: Inhibition of human NEK9 using MBP as substrate.
Data set [16] relates to U2OS. Briefly: Induction of apoptosis in human U2OS cells assessed as increase in caspase 3/7 activity after 24 hrs by caspase Glo assay. Format: functional, cell-based. The procedure, abridged:
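U2OS cells (DMEM, 10% FBS, 37 °C, 5% CO₂) plated at 1–3 × 10⁴ cells/well, left overnight, then exposed 24 h to increasing concentrations, with DMSO control. Caspase 3/7 activity read by Caspase-Glo luminescence; viability measured in parallel with Cell Titer Blue fluorescence.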

The target in data set [17] is Serine/threonine-protein kinase Nek5 (Homo sapiens, UniProt Q6P3R8). Briefly: Inhibition of human NEK5 using MBP as substrate.
Data set [18] has as its target Fibroblast growth factor receptor 3 (Homo sapiens, UniProt P22607). Briefly: Inhibition of human FGFR3 using poly[Glu:Tyr] (4:1) as substrate.
Data set [19] concerns the target Serine/threonine-protein kinase PLK1 (Homo sapiens) (UniProt P53350).
Data set [20] has as its target Ribosomal protein S6 kinase alpha-1 (Homo sapiens, UniProt Q15418). Briefly: Inhibition of human RSK1 using [KKLNRTLSVA] as substrate.
Data set [21] deals with Serine/threonine-protein kinase Nek2 (Homo sapiens, UniProt P51955). As to the kind of experiment: Inhibition of human NEK2 using MBP as substrate.
The target in another data set is Ephrin type-A receptor 6 (Homo sapiens, UniProt Q9UF33). Briefly: Inhibition of human EPHA6 using poly[Glu:Tyr] (4:1) as substrate.
The target of data set [22] is T1, Serine/threonine-protein kinase PLK2. Briefly: Inhibition of human PLK2 using casein as substrate.
Target sequence in this assay (Q9NYY3 whole entry): as the sequence (Q9NYY3 whole entry) above
Data set [23] concerns the target Cyclin-Y/Cyclin-dependent kinase 16 (Homo sapiens, UniProt Q00536). As to the kind of experiment: Inhibition of human CDK16/cyclin Y using RP protein as substrate. It counts as protein-complex assay.
Data set [24] addresses High affinity nerve growth factor receptor (Homo sapiens, UniProt P04629). Briefly: Inhibition of human TRKA using poly[Glu:Tyr] (4:1) as substrate.
Data set [25] deals with Fibroblast growth factor receptor 1 (Homo sapiens, UniProt P11362). Briefly: Inhibition of human FGFR1 using [KKKSPGEYVNIEFG] as substrate.
Data set [26] addresses Receptor-type tyrosine-protein kinase FLT3 (Homo sapiens, UniProt P36888). Briefly: Inhibition of human FLT3 using [EAIYAAPFAKKK] as substrate.
The next data set concerns Mus musculus. As to the kind of experiment: Toxicity in NCR nu/nu mouse xenografted with human MDA-MB-231 cells assessed as change in body weight at 75 mg/kg, ip administered alternative day. To be noted: in vivo. Format: organism-based. (A xenograft is tissue or cells of one species grown in another, often human tumour cells in immunodeficient mice.)
Data set [27] addresses Mitogen-activated protein kinase 14 (Homo sapiens, UniProt Q16539). Briefly: Inhibition of human P38alpha using MBP as substrate.
Data set [28] has as its target Serine/threonine-protein kinase Nek1 (Homo sapiens, UniProt Q96PY6). As to the kind of experiment: Inhibition of human NEK1 using MBP as substrate.
The target of data set [29] is T2, Tubulin (Bos taurus). Briefly: Inhibition of bovine MAP rich tubulin polymerization at 1 uM measured every 2 mins for 30 mins by UV-visible spectrophotometric analysis. Format: protein assay. In a few lines:
as §1

pIC50: −log10 of the molar value. Activity calls are given as the source filed them. No cut-off for these calls is given here.

Chain of Serine/threonine-protein kinase Nek5 (Q6P3R8 whole entry): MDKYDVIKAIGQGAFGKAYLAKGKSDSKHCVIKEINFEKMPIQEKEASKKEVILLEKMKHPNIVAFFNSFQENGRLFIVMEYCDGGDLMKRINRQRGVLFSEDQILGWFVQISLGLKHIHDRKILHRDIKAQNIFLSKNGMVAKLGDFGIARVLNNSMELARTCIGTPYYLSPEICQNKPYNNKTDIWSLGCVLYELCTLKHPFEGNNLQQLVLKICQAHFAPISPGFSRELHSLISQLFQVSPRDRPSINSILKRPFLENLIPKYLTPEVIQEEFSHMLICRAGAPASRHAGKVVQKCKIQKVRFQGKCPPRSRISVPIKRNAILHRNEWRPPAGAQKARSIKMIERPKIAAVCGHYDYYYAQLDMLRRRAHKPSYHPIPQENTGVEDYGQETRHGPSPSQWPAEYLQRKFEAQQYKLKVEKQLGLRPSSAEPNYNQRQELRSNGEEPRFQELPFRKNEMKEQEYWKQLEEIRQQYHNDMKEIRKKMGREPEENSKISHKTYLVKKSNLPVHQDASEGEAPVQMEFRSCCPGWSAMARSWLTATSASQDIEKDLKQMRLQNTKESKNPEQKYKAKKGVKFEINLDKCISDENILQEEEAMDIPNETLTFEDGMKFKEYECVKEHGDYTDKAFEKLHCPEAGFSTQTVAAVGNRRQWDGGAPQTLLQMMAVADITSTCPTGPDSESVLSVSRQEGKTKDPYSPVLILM
Chain of High affinity nerve growth factor receptor (P04629 whole entry): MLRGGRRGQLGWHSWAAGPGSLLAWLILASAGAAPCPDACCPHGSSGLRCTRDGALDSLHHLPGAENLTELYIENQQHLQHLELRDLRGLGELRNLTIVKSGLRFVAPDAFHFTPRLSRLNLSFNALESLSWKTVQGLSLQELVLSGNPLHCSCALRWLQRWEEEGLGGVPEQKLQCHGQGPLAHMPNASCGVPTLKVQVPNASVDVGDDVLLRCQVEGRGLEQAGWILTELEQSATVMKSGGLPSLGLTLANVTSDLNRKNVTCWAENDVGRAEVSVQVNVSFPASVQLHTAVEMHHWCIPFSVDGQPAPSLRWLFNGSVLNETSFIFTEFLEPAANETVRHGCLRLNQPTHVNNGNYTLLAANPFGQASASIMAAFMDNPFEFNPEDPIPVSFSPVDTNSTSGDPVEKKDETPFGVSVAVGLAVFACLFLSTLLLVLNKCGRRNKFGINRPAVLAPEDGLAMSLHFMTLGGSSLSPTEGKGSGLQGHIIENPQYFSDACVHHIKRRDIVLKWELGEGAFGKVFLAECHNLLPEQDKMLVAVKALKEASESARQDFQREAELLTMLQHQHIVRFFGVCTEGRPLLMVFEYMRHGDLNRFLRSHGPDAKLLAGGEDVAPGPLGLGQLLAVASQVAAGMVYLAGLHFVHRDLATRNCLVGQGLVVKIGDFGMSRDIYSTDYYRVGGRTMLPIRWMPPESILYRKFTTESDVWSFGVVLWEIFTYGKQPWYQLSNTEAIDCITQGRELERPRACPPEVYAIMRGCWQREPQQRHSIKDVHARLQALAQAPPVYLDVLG
Chain of Glycogen synthase kinase-3 alpha (P49840 whole entry): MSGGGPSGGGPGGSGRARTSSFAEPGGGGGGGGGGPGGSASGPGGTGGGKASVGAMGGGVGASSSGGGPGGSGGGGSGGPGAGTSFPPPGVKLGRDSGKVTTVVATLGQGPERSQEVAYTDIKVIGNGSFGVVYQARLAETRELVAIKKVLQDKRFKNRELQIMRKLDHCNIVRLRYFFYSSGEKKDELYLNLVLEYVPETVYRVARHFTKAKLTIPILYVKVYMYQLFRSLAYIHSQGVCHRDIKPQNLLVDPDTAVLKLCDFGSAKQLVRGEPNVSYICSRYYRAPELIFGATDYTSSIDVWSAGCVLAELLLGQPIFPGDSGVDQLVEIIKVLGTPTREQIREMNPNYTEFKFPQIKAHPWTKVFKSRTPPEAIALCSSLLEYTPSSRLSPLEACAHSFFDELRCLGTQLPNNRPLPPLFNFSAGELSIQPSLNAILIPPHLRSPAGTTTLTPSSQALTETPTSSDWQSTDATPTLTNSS
Chain of Ribosomal protein S6 kinase alpha-1 (Q15418 whole entry): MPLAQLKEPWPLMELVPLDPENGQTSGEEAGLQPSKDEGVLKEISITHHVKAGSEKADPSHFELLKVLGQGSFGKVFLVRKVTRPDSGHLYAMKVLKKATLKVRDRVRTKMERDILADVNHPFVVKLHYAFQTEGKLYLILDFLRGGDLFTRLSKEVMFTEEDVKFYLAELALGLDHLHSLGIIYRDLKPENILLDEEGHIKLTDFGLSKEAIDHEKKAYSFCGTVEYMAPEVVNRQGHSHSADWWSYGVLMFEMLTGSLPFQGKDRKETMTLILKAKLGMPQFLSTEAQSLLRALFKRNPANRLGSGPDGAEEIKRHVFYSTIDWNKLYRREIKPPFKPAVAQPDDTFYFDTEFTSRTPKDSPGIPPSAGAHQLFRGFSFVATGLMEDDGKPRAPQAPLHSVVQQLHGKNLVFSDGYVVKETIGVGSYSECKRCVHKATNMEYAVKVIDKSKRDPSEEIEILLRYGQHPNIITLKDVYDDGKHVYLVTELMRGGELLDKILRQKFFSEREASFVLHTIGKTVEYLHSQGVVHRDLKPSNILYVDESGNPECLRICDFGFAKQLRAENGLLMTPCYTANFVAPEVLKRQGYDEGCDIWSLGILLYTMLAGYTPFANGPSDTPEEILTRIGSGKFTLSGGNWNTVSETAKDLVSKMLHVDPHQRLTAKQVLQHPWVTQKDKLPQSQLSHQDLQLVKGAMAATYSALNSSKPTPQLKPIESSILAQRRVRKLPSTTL
Chain of Serine/threonine-protein kinase Nek2 (P51955 whole entry): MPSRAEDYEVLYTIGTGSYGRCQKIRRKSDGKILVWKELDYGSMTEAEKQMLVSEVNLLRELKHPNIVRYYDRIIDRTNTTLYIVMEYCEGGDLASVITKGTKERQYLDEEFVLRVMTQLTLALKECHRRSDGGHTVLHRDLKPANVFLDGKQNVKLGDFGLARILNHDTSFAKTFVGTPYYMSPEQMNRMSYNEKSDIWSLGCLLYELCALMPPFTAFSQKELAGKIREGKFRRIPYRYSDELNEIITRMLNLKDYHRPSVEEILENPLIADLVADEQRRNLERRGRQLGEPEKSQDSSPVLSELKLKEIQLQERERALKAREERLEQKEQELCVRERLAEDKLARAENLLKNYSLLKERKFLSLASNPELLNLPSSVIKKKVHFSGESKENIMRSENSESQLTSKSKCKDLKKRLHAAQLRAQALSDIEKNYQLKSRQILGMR
Chain of Serine/threonine-protein kinase PLK1 (Homo sapiens) (P53350 whole entry): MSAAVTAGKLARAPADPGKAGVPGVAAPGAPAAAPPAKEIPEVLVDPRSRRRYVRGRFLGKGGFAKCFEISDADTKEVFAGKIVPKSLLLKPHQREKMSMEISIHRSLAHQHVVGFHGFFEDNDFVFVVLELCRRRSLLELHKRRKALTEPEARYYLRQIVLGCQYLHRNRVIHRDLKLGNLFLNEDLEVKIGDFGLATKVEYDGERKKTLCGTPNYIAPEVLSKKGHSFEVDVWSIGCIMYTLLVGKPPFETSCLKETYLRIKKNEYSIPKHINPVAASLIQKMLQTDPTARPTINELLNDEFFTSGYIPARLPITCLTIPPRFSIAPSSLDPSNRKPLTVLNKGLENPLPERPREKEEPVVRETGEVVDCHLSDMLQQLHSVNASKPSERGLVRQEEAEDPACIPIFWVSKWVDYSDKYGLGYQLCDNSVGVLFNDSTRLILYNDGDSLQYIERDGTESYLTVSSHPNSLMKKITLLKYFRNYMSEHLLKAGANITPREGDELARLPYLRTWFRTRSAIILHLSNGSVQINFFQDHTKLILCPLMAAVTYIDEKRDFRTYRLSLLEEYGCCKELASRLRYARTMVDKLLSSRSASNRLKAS
Chain of Testis-specific serine/threonine-protein kinase 3 (Q96PN8 whole entry): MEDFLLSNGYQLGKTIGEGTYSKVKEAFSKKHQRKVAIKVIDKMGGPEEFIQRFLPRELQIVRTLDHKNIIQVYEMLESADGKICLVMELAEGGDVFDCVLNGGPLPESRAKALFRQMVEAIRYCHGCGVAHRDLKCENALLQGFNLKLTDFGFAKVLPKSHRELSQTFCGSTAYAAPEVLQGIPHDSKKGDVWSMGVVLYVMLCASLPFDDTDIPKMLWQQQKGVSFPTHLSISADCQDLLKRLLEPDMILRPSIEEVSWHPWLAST

By pIC50 is commonly meant −log10 of the IC50, conventionally taken in molar units. Regarding `COc1ccc(S(=O)(=O)c2cc3cnc(Nc4ccc5[nH]ccc5c4)nc3n(C)c2=O)cc1`, the results for the pIC50 (in data set [1]; in “cells [2]”; with K562) were 6.46, 6.30 and 6.52, respectively.

Broadly, the ΔTm is the shift of the melting midpoint relative to a reference. Take `CC[C@@H]1C(=O)N(C)c2cnc(Nc3ccc(C(=O)NC4CCN(C)CC4)cc3OC)nc2N1C1CCCC1`: the ΔTm in [3] is 12.3 °C.

Consider `Cn1c(=O)c(S(=O)(=O)c2ccccc2)cc2cnc(Nc3ccc4[nH]ccc4c3)nc21`, for which the pIC50 was 5.91 in [1], 5.30 in the data set “cells [2]” and 6.00 in the data set with K562.

Broadly, the GI50 is the concentration that inhibits growth by half. As to `Cn1c(=O)c(S(=O)(=O)c2ccc(OC(=O)CCCCC3SCC4NC(=O)NC43)cc2)cc2cnc(Nc3ccc4[nH]ccc4c3)nc21` (stereo not drawn), the GI50 in the data set on NCI-H1975 is 750 nM; in the data set “cells [4]”, 500 nM; in “cells [5]”, 400 nM; in “cells [6]”, 500 nM; in “cells [7]”, 250 nM; in the data set on U2OS [8] it was 350 nM. Also, the GI50 with MCF7 was determined as 500 nM; in the data set with A549, 2500 nM; in the data set “cells [9]”, 1000 nM; in the data set “cells [10]”, 100 nM; with SK-MEL-28, 500 nM; with Raji, 400 nM. The compound further returned a GI50 in the data set with HeLa of 500 nM. Also, the results for the pIC50 in the data set “cells [2]” and in the data set on K562 were 6.82 and 6.22, respectively. On Tubulin (Bos taurus) [11], the inhibition result is “Active”.

On to `Cn1c(=O)c(S(=O)(=O)c2ccc(F)cc2F)cc2cnc(Nc3ccc4[nH]ccc4c3)nc21`, for which the pIC50 is 6.51 in data set [1]; under 5.30 in data set [12]; under 5.30 in [13]; under 5.30 in [14]; under 5.30 in [15]; 5.35 in data set [17]. The pIC50 in data set [18] is under 5.30; in data set [20], under 5.30; in [21] it was 5.74; against Ephrin type-A receptor 6, under 5.30; in data set [22], 6.43; in data set [23], under 5.00. Further, the pIC50 in data set [24] is under 5.30; in data set [25], under 5.30; in [26] it was under 5.30; in data set [27], under 5.00; in data set [28], 6.20. The Activity entry in the data set on U2OS [16] was “Dose-dependent effect”; in the data set with Mus musculus, “Non-toxic”. Also, the results for the ΔTm in data set [19] and in data set [3] were 0.2 °C and 4.1 °C, respectively. Further, on Tubulin (Bos taurus) [11], the inhibition result was “inactive”.

For `CC[C@]1(O)C[C@H]2CN(CCc3c([nH]c4ccccc34)[C@@](C(=O)OC)(c3cc4c(cc3OC)N(C=O)[C@H]3[C@@](O)(C(=O)OC)[C@H](OC(C)=O)[C@]5(CC)C=CCN6CC[C@]43[C@@H]65)C2)C1`, the inhibition entry on Tubulin (Bos taurus) [29] was “Active”.

For `Cn1c(=O)c(S(=O)(=O)c2ccc(O)cc2)cc2cnc(Nc3ccc4[nH]ccc4c3)nc21`, the figures for the pIC50 (in data set [1]; in the data set “cells [2]”; in the data set on K562) were 6.33, 6.60 and 7.00, respectively. The GI50 in the data set with NCI-H1975 stood at 750 nM; in the data set “cells [4]”, 250 nM; in “cells [5]” it was 750 nM; in the data set “cells [6]”, 250 nM; in “cells [7]” it was 200 nM; with U2OS [8] it was 350 nM. The GI50 was found to be 500 nM with MCF7; 750 nM with A549; 1000 nM in the data set “cells [9]”; 100 nM in “cells [10]”; 500 nM with SK-MEL-28; 500 nM with Raji. In the data set with HeLa, this compound came in with a GI50 of 750 nM. Besides, the inhibition result at Tubulin (Bos taurus) [11] was “Active”.

Consider `Cn1c(=O)c(S(=O)(=O)c2ccc(F)cc2)cc2cnc(Nc3cccc4[nH]ccc34)nc21`, for which the pIC50 in [1] was 5.22; in the data set “cells [2]”, 6.12; in the data set with K562, 6.12.

As for `Cn1c(=O)c(S(=O)(=O)c2ccc(F)cc2)cc2cnc(Nc3ccc4[nH]ccc4c3)nc21`, the pIC50 is 5.97 in data set [1], 6.52 in “cells [2]” and 6.70 in the data set on K562. The GI50 in the data set on NCI-H1975 came to 100 nM; in the data set “cells [4]”, 60 nM; in the data set “cells [5]”, 200 nM; in “cells [6]”, 200 nM; in the data set “cells [7]”, 200 nM; in the data set on U2OS [8], 55 nM. Further, the GI50 in the data set on MCF7 stood at 250 nM; in the data set on A549 it was 200 nM; in the data set “cells [9]”, 400 nM; in “cells [10]” it was 75 nM; with SK-MEL-28, 300 nM; in the data set with Raji, 100 nM. In the data set on HeLa, this compound returned a GI50 of 75 nM. The Activity result in the data set with U2OS [16] is “Dose-dependent effect”. The inhibition result on Tubulin (Bos taurus) [11] is “Active”.

Turning to `Cn1c(=O)c(S(=O)(=O)c2ccc(F)cc2)cc2cnc(Nc3ccc4[nH]ncc4c3)nc21`, the values for the pIC50 in the data set “cells [2]” and in the data set on K562 were 5.30 and 5.00, respectively.

For `Cn1c(=O)c(S(=O)(=O)c2ccc(F)cc2F)cc2cnc(Nc3cccc4[nH]ccc34)nc21`, the pIC50 is 6.12 in “cells [2]” and 5.82 in the data set with K562.
